For test [1], the system named is LL 47 lung fibroblast viability, ATP luminescence. Description: LL 47 lung fibroblast growth inhibition, concentration-response, selectivity test for endothelial growth inhibitor program, cellular, luminescent ATP readout (AID 821).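 As to viability: 100% = median of untreated cell-only wells and 0% = no luminescence.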 The method in brief: (§1)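 Assay system: LL 47 human lung fibroblast cells | Amount: 1,150 cells/well | Schedule: 72 h exposure, 37 °C | Measured by: CellTiter-Glo luminescence | Measure: Percent viability relative to untreated wells, EC50 via 4-parameter fit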

Assay in test [2]: as above
To be noted: LL 47 lung fibroblast viability, ATP luminescence; at 20 µM (top of the series). The procedure, abridged:
as §1

SMILES strings stand for the structures. Activity calls are given as the source filed them.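 The calls were made as follows: active = compounds whose fitted half-maximal concentration for reducing fibroblast viability is 100 µM or lower; inactive = the rest.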

The source of these data is PubChem BioAssay AID821 (SRMLSC, 2007).

The EC50 is the concentration that produces a half-maximal response. For the compound `CN=C1c2cc3cc(OC)ccc3n2CCN1Cc1ccccc1`, in test [1], the EC50 is 18.1 µM.

In the case of `CC(=O)Nc1ccc(NC2=Nc3ccccc3N3C2=Nc2c(c(C)nn2-c2ccccc2)C3c2ccccc2)cc1` (stereo unspecified), the EC50 in test [1] was 12.2 µM. Same read-out and setting: as for `Cc1cc(C)n(S(=O)(=O)/C=C/c2ccccc2)n1`, the figure is 9.12 µM; as for `Cc1ccc(NC(=O)c2cc(NC(=O)c3ccco3)ccc2N2CCCCC2)cc1`, 18 µM. Consider `O=C(Oc1ccccc1)c1cccc2cccnc12`, for which, in test [1], the EC50 was 6.87 µM. `COCc1cc(CN2CCCC2)c(O)c2ncccc12`: the EC50 in test [1] is 11.7 µM.

With `COc1cc(N=c2ssnc2Cl)cc(OC)c1OC`, in test [1], the EC50 was 15.2 µM.

Take `CC(C)=CCC/C(C)=C/CCC(C)NCCN1CCNCC1` (stereo unspecified): in test [1], the EC50 is 10.4 µM. The same measure, in the same setting: the result for `O=c1[nH]c(Nc2nc3ccccc3o2)nc2c1CCCC2` reads 4.52 µM.

Turning to `CC1(C)Cc2c(c(N3CCOCC3)nc3snc(N)c23)CO1`, in test [1], the EC50 was 10.9 µM. Still for that read-out and setting: the result for `N=c1c2c(ncn1CCN1CCOCC1)Oc1ccc3ccccc3c1C2c1ccccc1` (stereo unspecified) reads 17.5 µM; that for `c1ccc2c(c1)oc1c(Nc3ccc(CN4CCOCC4)cc3)ncnc12`, 17.2 µM. On the same count and under the same terms, as for `CN1CCN(CCCN2c3ccccc3Sc3ccc(C(F)(F)F)cc32)CC1`, the figure is 17.9 µM; as for `COc1ccc2c(c1)c1nc3ccccc3nc1n2CC(=O)OC(C)C`, 15.5 µM; as for `COc1ccc(C(=O)C(CN2CCOCC2)c2ccccc2)cc1F` (stereo unspecified), 5.53 µM. The same measure, in the same setting: as for `O=C(Nc1ccc(N2CCOCC2)cc1)Nc1ccc2nc(-c3ccco3)c(-c3ccco3)nc2c1`, the figure is 2.18 µM. As to `O=C(Nc1nc(NC(=O)c2ccco2)n(-c2ccccc2)n1)c1ccccc1`, the 50% effective concentration (EC50) in test [1] is 11.5 µM. The same measure, in the same setting: as for `N=c1n(CCN2CCCCC2)c2ccccc2n1CC(O)c1cccc(Br)c1` (stereo unspecified), the figure is 13.3 µM; as for `COc1ccc2nc(Nc3nc(CSc4nnnn4-c4ccccc4)cc(=O)[nH]3)nc(C)c2c1`, 13.8 µM.

`Oc1c(C(Nc2ccccn2)c2ccccn2)ccc2cccnc12` (stereo unspecified): in test [1], the EC50 was 5.55 µM. Same read-out and setting: as for `CCSc1nnc(NC(=O)c2ccccn2)s1`, the figure is 16.5 µM; as for `CN1C[C@H](CNC(=O)OCc2ccccc2)C[C@@H]2c3cccc4c3c(cn4C)C[C@H]21`, 15 µM; as for `CCOC(=O)c1c(NC(=O)CCl)sc(C(=O)N(CC)CC)c1C`, 6.25 µM. Consider `Cc1cccc(CS(=O)(=O)c2nnc([C@H](Cc3ccccc3)NC(=O)OC(C)(C)C)o2)c1`, for which the EC50 in test [1] was 16.7 µM.

On to `COC(=O)C1=C(O)/C(=C\c2ccc(CNC(=O)C(=O)Nc3ccc(C)cc3)o2)N=C1C`, for which the EC50 in test [1] was 9.27 µM. Same read-out and setting: the result for `COC(=O)CCS(=O)(=O)c1nc(-c2ccccc2)cc(C(F)(F)F)n1` reads 14.4 µM; that for `O=C(CCS(=O)(=O)c1ccccc1)Nc1nc2c(s1)CCCC2`, 14.3 µM. The same measure, in the same setting: as for `Cn1c(=O)n(C)c2cc(C(=O)Nc3ccc4c(c3)OCO4)ccc21`, the figure is 12.9 µM; as for `Cc1sc2nc(SCC(=O)C(C)(C)C)n(Cc3ccco3)c(=O)c2c1C`, 16.9 µM; as for `O=C(Nc1nccs1)c1c(O)c2cccc3c2n(c1=O)CCC3`, 15.2 µM. By viability is commonly meant a read-out of living cells in per cent, often relative to untreated cells. Turning to `CCCC(=O)Nc1cccc(-c2nc3cc(C)c(C)cc3o2)c1`, in test [2], the viability is 104% (inactive). The same measure, in the same setting: as for `CCCSc1nc2c(cnn2-c2ccc(C)cc2)c(=O)[nH]1`, the figure is 93.1% (inactive). On the same count and under the same terms, as for `O=C(Nc1nnc(-c2ccc3c(c2)CCCC3)o1)c1ccc(Cl)cc1Cl`, the figure is 95.8% (inactive); as for `CSc1nnc2n(-c3ccc(C)cc3)c(=O)c3c4c(sc3n12)COC(C(C)C)C4` (stereo unspecified), 109% (inactive); as for `O=C(CSc1ncnc2c1oc1ccccc12)Nc1nc2ccccc2s1`, 105% (inactive). On the same count and under the same terms, as for `Cc1ccc(-n2c(Cc3cccs3)nnc2SCC(=O)Nc2ccc(F)c(F)c2)cc1`, the figure is 95.7% (inactive); as for `Clc1ccccc1-c1ccc(/C=N/n2cnnc2)o1`, 111% (inactive). Consider `Cc1nn(-c2ccc(Cl)cc2)c2sc(C(=O)N3CCN(c4ccccn4)CC3)cc12`, for which the viability in test [2] is 91.4% (inactive). Still for that read-out and setting: the result for `Cc1cc(C)c2oc(-c3cccc(NC(=O)c4ccc(F)cc4)c3)nc2c1` reads 104% (inactive). On the same count and under the same terms, the result for `COc1ccc(CCn2c(=S)[nH]c3cc(C(=O)NCc4ccco4)ccc3c2=O)cc1OC` reads 108% (inactive); that for `Cc1nc2ccccc2c2oc(C(=O)NCc3ccc4c(c3)OCO4)cc12`, 102% (inactive). Same read-out and setting: the result for `Cc1ccc(-n2nnnc2SCC(=O)Nc2ccc3c(c2)COC3=O)cc1C` reads 94.5% (inactive); that for `Cc1ccc(Cn2c(SCC(=O)Nc3cc(C)on3)nc3ccccc3c2=O)cc1`, 80.1% (inactive).

`CCn1nc(C(=O)NC2=NCCS2)c2ccccc2c1=O`: the viability in test [2] was 103% (inactive). Still for that read-out and setting: as for `Cn1c(-c2ccc3ccccc3n2)nc2cnccc21`, the figure is 93.4% (inactive).

Turning to `CC1(C)Cc2c(C#N)c(SCC(=O)c3ccccc3)nc(N3CCOCC3)c2CO1`, in test [2], the viability was 90.1% (inactive).

Consider `CCCCCCCCOC(=O)C1=C(C)Nc2nnnn2C1c1cccs1` (stereo unspecified), for which the viability in test [2] is 117% (inactive).

On to `CC1(c2ccccc2)CC(C)(C)N2C(=O)C3(C(C#N)=C(N)Oc4cc(O)ccc43)c3cccc1c32` (stereo unspecified), for which the viability in test [2] was 87.7% (inactive).

As to `CC1(C)Nc2ccc(O)cc2-c2c1ssc2=S`, the viability in test [2] was 92.1% (inactive). Turning to `Cc1cc(Cl)ccc1N=c1ssnc1Cl`, the viability in test [2] is 104% (inactive). Still for that read-out and setting: the result for `O=C(CCSc1ccc(Cl)cc1)N1CCN(c2ncccn2)CC1` reads 96.4% (inactive); that for `Cn1c(SCC(=O)Nc2ccc(N3CCOCC3)cc2)nnc1-c1ccccc1`, 109% (inactive); that for `COc1ccc(CCNC(=O)c2ccc3c(=O)n(Cc4ccco4)c(=S)[nH]c3c2)cc1OC`, 112% (inactive). On the same count and under the same terms, as for `Nc1nc2ccccc2n1/N=C/c1ccc(-c2ccccc2)o1`, the figure is 111% (inactive). As for `CC1CCN(S(=O)(=O)c2ccc(NC(=O)Cn3nnc(-c4ccccc4F)n3)cc2)CC1`, the viability in test [2] is 90.8% (inactive).

For `C=C(C)COc1ccc(-c2n[nH]c(C)c2-c2ccccc2OC)c(O)c1`, the viability in test [2] was 90.3% (inactive). Still for that read-out and setting: as for `O=C(Nc1ccc2c(c1)OCO2)c1cc(C2CC2)on1`, the figure is 104% (inactive); as for `COc1cc(NC(=O)Nc2ccccc2)c(OC)cc1NC(=O)CN1CCCCC1`, 82.8% (inactive).

For `COc1ccc(OC)c(C(=O)CSc2nnc(-c3ccc(OC)c(OC)c3)o2)c1`, in test [2], the viability was 88.4% (inactive). Same read-out and setting: the result for `Cc1ccsc1/C=C/C1=Cc2c(sc(NC(=O)CSc3n[nH]c(N)n3)c2C#N)C(C)(C)C1` reads 112% (inactive); that for `O=c1/c(=C/c2ccco2)sc2n1CN(c1cccc(Br)c1)CN=2`, 106% (inactive). Still for that read-out and setting: as for `COc1cc2c(C(=O)NCc3ccc4c(c3)OCO4)cn(CC(C)C)c(=O)c2cc1OC`, the figure is 106% (inactive); as for `CCCCn1c(SCC(=O)Nc2cc(NC(=O)c3ccco3)ccc2C)nc2ccccc2c1=O`, 99.3% (inactive). The same measure, in the same setting: as for `COc1ccc(N/N=C2/CCCCC2=O)cc1`, the figure is 123% (inactive). As for `O=C(Nc1ccc(OC(F)F)c(Cl)c1)Nc1ccc2c(c1)OCO2`, in test [2], the viability is 109% (inactive). Same read-out and setting: the result for `c1ccc(CC2CCN(C3=Nc4cccc5cccc3c45)CC2)cc1` reads 80.8% (inactive).
